From publication PMC2275130 (Nucleic Acids Research, 2008) come the findings set out here.

By IC50 is commonly meant the concentration needed to halve the response being measured. By Ki is commonly meant the dissociation constant of the complex between target and ligand, obtained from inhibition or displacement. A high value points to weaker binding.

What all share (type): biochemical
Assay [1] deals with T1, HCV NS5BCΔ21 (Hepatitis C virus genotype 1b, UniProt P26663). As to the kind of experiment: Gel-based incorporation assay. To be noted: highest concentration of wedelolactone (lane 5, 100 μM), poly rA/U12, 20 min. The essentials: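 Stopped with 25 mM EDTA/0.5% SDS, then phenol-chloroform extracted and ethanol precipitated. Products were heated 90°C for 5 min, run on denaturing 6% polyacrylamide/7 M urea gel and imaged by phosphorimager.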

For assay [2], the target named is Klenow fragment of E. coli DNA polymerase I (Escherichia coli, UniProt P00582). Description: Klenow polymerase counter screen. The following applies: read-out: IC50 Klenow polymerase counter screen; poly rA/dT18, 10% DMSO. The essentials: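 Exonuclease-deficient Klenow fragment from E. coli BL-21(DE3), purified by ammonium sulfate fractionation and Biorex-70, used at 10 nM. Ran 37°C for 20 min, TCA/pyrophosphate quench, GF-B filtration, scintillation counting.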
(In general: The purpose of a counterscreen is to sort out artefacts and off-target activity.)

The target of a further assay is HIV-1 RT (Human immunodeficiency virus type 1 group M subtype B, UniProt P04585). As to the kind of experiment: HIV-1 RT counter screen. An outline of the steps: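 His-tagged p66/p51 heterodimeric wild-type RT, Ni-NTA purified, used at 10 nM. Reactions ran 37°C for 20 min, were stopped with ice-cold 5% TCA/0.5 mM pyrophosphate, filtered on GF-B and scintillation counted.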

In assay [3] the target is T1, HCV NS5BCΔ21. Description: Determination of Ki and mode of inhibition. To be noted: towards template/primer (poly rA/U12 varied), UTP fixed 25 μM. The essentials:
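Aliquots were taken at defined times, quenched in 5% TCA/0.5 mM pyrophosphate, and counted by GF-B filter binding. Ki and mode came from Dixon and Cornish-Bowden plots. Each run was done at least twice; values average at least triplicates.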

For assay [4], the target named is T1, HCV NS5BCΔ21. As to the kind of experiment: NS5B RdRp assay. The following applies: NS5B inhibition (IC50 μM), poly rA/U12, 25 μM UTP, 0.5 mM MnCl2, 10% DMSO, 1 h at 30°C. An outline of the steps: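 NS5BCΔ21 (300–500 ng) and poly rA/U12 (0.5 μM) sat 5 min on ice before NTPs were added. Reactions ran 1 h at 30°C, then TCA quench and GF-B counting. IC50s were read from curves relative to DMSO control, from at least two independent runs.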

SMILES strings stand for the structures. Some results are limits rather than exact numbers.

Regarding `COc1cc(O)c2c(c1)oc(=O)c1c3cc(O)c(O)cc3oc21` [Wedelolactone, 7-methoxy-5,11,12-trihydroxy-coumestan], the “extension product formation (gel)” value on HCV NS5BCΔ21 [1] was “no detectable extension product”. Besides, the half-inhibitory concentration (IC50) in assay [2] is more than 700 µM; against HIV-1 RT it was more than 250 µM; against HCV NS5BCΔ21 [4], 36.1 µM. Also, the Ki at HCV NS5BCΔ21 [3] (Ki competitive) was determined as 11.2 µM. Also, on HCV NS5BCΔ21 [3], the Ki uncompetitive came out at 43 µM.
